Published values collected from several papers.
Compare with care: the assays were run in different laboratories.
rep papain-like protease: Replicase polyprotein 1ab, papain-like protease (rep, Porcine epidemic diarrhea virus, UniProt P0C6Y4)
SLC6A4: Sodium-dependent serotonin transporter (SLC6A4, Homo sapiens, UniProt P31645)
DRD1: D(1A) dopamine receptor (DRD1, Homo sapiens, UniProt P21728)
rep main protease: Replicase polyprotein 1ab, main protease (rep, Porcine epidemic diarrhea virus, UniProt P0C6Y4)

`COc1cc(CNC(=O)c2cccc(OC(C)=O)c2C)cc(Br)c1OC` gave an inhibition of 14.1% (rep papain-like protease; enzyme activity; inhibitor; FRET; 10 µM).
The inhibition of `N#C[C@@]12C[C@@H]1[C@@H](n1cnc3c(Nc4ccccc4)nc(C#Cc4ccc(Cl)s4)nc31)[C@H](O)[C@@H]2O` is reported as 12% (SLC6A4; ligand displacement; radioligand; 10 µM).
For `NC/C(=C\F)COc1cccc(Cn2c(=S)[nH]c(=O)c3[nH]cnc32)c1`, the inhibition was under 50% (DRD1; ligand displacement; radioligand; 10 µM).
`CCOC(=O)[C@@]12C[C@@H]1[C@@H](n1ccc3c(NCCCCCCCc4ccccc4)nc(C#Cc4ccccc4)nc31)[C@H](O)[C@@H]2O` gave an inhibition of 32% (SLC6A4; ligand displacement; radioligand; 10 µM).
With `COc1ccc(C(=O)NCc2cc(Br)c(OC)c(OC)c2)cc1` the inhibition was 83.7% (rep main protease; enzyme activity; inhibitor; FRET; 10 µM).
With `Cc1cc(O)c(-c2ccc([C@@H](C)CN(C)C)cc2)c2c1[nH]c(=O)c1sccc12` the inhibition was 15.6% (Mitogen-activated protein kinase kinase kinase 6 (MAP3K6, Homo sapiens, UniProt O95382); enzyme activity; inhibitor; 0.1 µM).
The inhibition of `O=C(NCc1cc(O)c(O)c(Br)c1)c1ccccc1` is reported as 74.8% (rep main protease; enzyme activity; inhibitor; FRET; 10 µM).
For `OC[C@@]12C[C@@H]1[C@@H](n1cnc3c(NC(C4CCC4)C4CCC4)nc(C#Cc4ccc(Cl)s4)nc31)[C@H](O)[C@@H]2O`, the inhibition was 15% (SLC6A4; ligand displacement; radioligand; 10 µM).
`CSc1ccccc1C(=O)NCc1cc(O)c(O)c(Br)c1` gave an inhibition of 13.9% (rep main protease; enzyme activity; inhibitor; FRET; 10 µM).
`N#CC[C@@]12C[C@@H]1[C@@H](n1cnc3c(NCCCCCc4ccccc4)nc(I)nc31)[C@H](O)[C@@H]2O` gave an inhibition of 3% (SLC6A4; ligand displacement; radioligand; 10 µM).
With `CCN1/C(=C/C(C)=O)Sc2ccc(F)cc21` the inhibition was 7.04% (DRD1; ligand displacement; radioligand; 10 µM).
With `Cc1cc(F)cc2c(CCC(=O)N[C@@H]3C(=O)NC[C@H]3O)c(-c3ccc(F)cc3)[nH]c12` the inhibition was 8% (SLC6A4; cell-free assay; 10 µM).
The inhibition of `Cn1c(C(=O)NCc2cc(O)c(O)c(Br)c2)cc2ccccc21` is reported as 86.3% (rep papain-like protease; enzyme activity; inhibitor; FRET; 10 µM).
The inhibition of `N#C[C@@]12C[C@@H]1[C@@H](n1cnc3c(Nc4ccccc4)nc(I)nc31)[C@H](O)[C@@H]2O` is reported as 3% (SLC6A4; ligand displacement; radioligand; 10 µM).
`C#Cc1cc(-c2cc(Nc3nc(N[C@@H](C)c4ccc(F)cn4)ncc3Cl)n[nH]2)ccc1C=O` gave an inhibition of 63% (Rhodopsin kinase GRK7 (GRK7, Homo sapiens, UniProt Q8WTQ7); enzyme activity; inhibitor; 0.2 µM).
